{"data": "Measured values collected from several papers", "target": "Vascular endothelial growth factor receptor 2 (KDR, Homo sapiens, UniProt P35968)", "note": "Protocols differ between the studies behind these lines."}
{"Structure (SMILES)": "COc1ccc2[nH]c3c4[nH]c5ccc(OC)cc5c4c4c(c3c2c1)C(=O)NC4=O", "assay": "binding, competition with immobilised ligand", "conditions": "1 µM", "quantity": "remaining binding", "result": "59%"}
{"Structure (SMILES)": "C[C@@H]1O[C@@H](O[C@H]2[C@H](Oc3cc(O)c4c(=O)cc(-c5ccc(O)cc5)oc4c3)O[C@H](CO)[C@@H](O)[C@@H]2O)[C@H](O)[C@H](O)[C@H]1O", "assay": "enzyme activity, inhibitor, TR-FRET", "conditions": "40 µM", "quantity": "inhibition", "result": "8.3%"}
{"Structure (SMILES)": "CCCCC(=O)Nc1ccc(-c2ccc3ncn(CCC)c(=O)c3c2)cn1", "assay": "binding, competition with immobilised ligand", "conditions": "0.5 µM", "quantity": "remaining binding", "result": "95%"}
{"Structure (SMILES)": "N#Cc1ccc(NC(=O)Nc2ccccc2)cc1", "assay": "cell-free assay, competition with immobilised ligand", "conditions": "25 µM", "quantity": "remaining binding", "result": "96%"}
{"Structure (SMILES)": "CC#CC(=O)N1CCC[C@H]1c1nc(-c2ccc(C(=O)Nc3ccccn3)cc2)c2c(N)nccn12", "assay": "enzyme activity, inhibitor", "conditions": "1 µM", "quantity": "inhibition", "result": "0%"}
{"Structure (SMILES)": "COc1ccc2oc(-c3ccc4nc(N)oc4c3)c/c(=N\\c3ccccc3NC(=O)CCN)c2c1", "assay": "binding", "conditions": "1 µM", "quantity": "remaining binding", "result": "103%"}
{"Structure (SMILES)": "O=C(O)[C@H]1O[C@@H](Oc2cc(O)c3c(=O)cc(-c4ccc(O)c(O)c4)oc3c2)[C@H](O)[C@@H](O)[C@@H]1O", "assay": "enzyme activity, inhibitor, TR-FRET", "conditions": "40 µM", "quantity": "inhibition", "result": "83.9%"}
{"Structure (SMILES)": "Cc1ccc(NC(=O)c2ccnc(C(F)(F)F)c2)cc1-c1cc(OCCO)nc(N2CCOCC2)c1", "assay": "binding, competition with immobilised ligand", "conditions": "1 µM", "quantity": "remaining binding", "result": "85%"}
{"Structure (SMILES)": "C#Cc1cnc(Nc2ccnc(CO)c2)nc1Nc1ccccc1S(C)(=O)=NC#N (stereo not shown)", "assay": "cell-free assay", "conditions": "1 µM", "quantity": "remaining signal", "result": "41%"}
{"Structure (SMILES)": "CO[C@@H]1[C@H](N(C)C(=O)c2ccccc2)C[C@H]2O[C@]1(C)n1c3ccccc3c3c4c(c5c6ccccc6n2c5c31)C(=O)NC4", "assay": "enzyme activity, inhibitor", "conditions": "1 µM", "quantity": "inhibition", "result": "67%"}
